Key:
[1] = test system: Mus musculus; test: Analgesic activity in Swiss albino mouse inflammatory pain model assessed as inhibition of acetic acid-induced writhing at 40 mg/kg, po administered 30 mins prior to acetic acid challenge relative to vehicle-treated control; type: functional
In short: (§1)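 Male Swiss albino mice (23–25 g), standard diet, water ad libitum, 23 ± 1 °C, 12 h light/dark cycle, randomised into groups. Compound or vehicle (suspended in 1% carboxymethylcellulose) given orally 30 min before ip 0.6% acetic acid. Writhes counted starting 5 min after injection. Reported as writhe count and % reduction versus vehicle-treated mice. Mean of 10 mice per group.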

[2] = biological target: T1, Prostaglandin G/H synthase 2 (Mus musculus, UniProt Q05769); test: Inhibition of COX2 in mouse J774 cells assessed as inhibition of LPS-induced PGE2 production by radioimmunoassay; type: cell-based
T1 sequence (Q05769 whole entry): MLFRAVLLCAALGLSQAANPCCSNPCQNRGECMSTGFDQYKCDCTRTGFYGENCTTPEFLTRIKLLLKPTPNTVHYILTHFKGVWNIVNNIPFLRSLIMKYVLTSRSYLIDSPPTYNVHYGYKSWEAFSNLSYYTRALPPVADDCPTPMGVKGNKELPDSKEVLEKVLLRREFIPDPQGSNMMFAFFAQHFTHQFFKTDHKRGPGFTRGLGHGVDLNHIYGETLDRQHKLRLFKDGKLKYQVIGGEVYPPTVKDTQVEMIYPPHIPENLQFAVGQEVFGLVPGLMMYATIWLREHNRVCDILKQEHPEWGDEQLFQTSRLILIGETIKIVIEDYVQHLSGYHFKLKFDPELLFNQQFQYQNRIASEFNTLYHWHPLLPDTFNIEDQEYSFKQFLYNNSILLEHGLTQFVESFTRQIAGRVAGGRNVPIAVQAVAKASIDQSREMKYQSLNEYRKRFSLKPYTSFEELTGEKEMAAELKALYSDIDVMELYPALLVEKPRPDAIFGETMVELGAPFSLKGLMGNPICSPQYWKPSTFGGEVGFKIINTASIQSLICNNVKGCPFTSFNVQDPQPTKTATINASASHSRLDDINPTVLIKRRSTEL

[3] = test system: J774; test: Selectivity index, ratio of IC50 for COX1 in mouse J774 cells to IC50 for COX2 in mouse J774 cells; type: cell-based
[4] = test system: Mus musculus; test: Analgesic activity in Swiss albino mouse inflammatory pain model assessed as inhibition of acetic acid-induced writhing at 20 mg/kg, po administered 30 mins prior to acetic acid challenge relative to vehicle-treated control; type: functional; in short: as §1
[5] = test system: Mus musculus; test: Analgesic activity in Swiss albino mouse inflammatory pain model assessed as inhibition of acetic acid-induced writhing at 10 mg/kg, po administered 30 mins prior to acetic acid challenge relative to vehicle-treated control; type: functional; in short: as §1
[6] = biological target: T2, Prostaglandin G/H synthase 1 (Mus musculus, UniProt P22437); test: Inhibition of COX1 in mouse J774 cells using arachidonic acid as substrate assessed as inhibition of PGE2 production incubated for 15 mins prior to substrate addition measured after 30 mins by radioimmunoassay; type: cell-based
T2 sequence (P22437 whole entry): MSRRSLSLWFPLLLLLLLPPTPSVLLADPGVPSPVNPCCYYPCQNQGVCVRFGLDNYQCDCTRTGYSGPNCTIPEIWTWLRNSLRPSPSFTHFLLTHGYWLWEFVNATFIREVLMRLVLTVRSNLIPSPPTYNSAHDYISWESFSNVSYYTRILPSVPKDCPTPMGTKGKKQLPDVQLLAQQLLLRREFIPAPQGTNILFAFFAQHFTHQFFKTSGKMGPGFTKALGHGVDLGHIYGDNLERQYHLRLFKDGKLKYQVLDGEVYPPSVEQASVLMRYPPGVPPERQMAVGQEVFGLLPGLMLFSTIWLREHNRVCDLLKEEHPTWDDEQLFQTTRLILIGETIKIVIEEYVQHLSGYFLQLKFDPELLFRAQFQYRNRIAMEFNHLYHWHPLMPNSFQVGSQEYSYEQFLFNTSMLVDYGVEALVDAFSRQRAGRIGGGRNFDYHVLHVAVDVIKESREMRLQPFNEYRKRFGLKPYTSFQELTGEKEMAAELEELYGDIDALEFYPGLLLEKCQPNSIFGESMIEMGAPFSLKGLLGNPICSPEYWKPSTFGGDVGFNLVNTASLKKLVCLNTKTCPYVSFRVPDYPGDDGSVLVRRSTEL
In short: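 J774 cells allowed to adhere 2 h at 37 °C, 5% CO2; medium swapped for FBS-free medium just before use. Pre-treatment with compounds (0.01–10 µM) for 15 min, then 30 min at 37 °C with 15 µM arachidonic acid to activate constitutive COX-1. Supernatant PGE2 by RIA; triplicate wells, mean of three experiments as % inhibition vs control; IC50 from sigmoidal variable-slope fit.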

[7] = test system: Mus musculus; test: Analgesic activity in Swiss albino mouse inflammatory pain model assessed as inhibition of acetic acid-induced writhing at 1 mg/kg, po administered 30 mins prior to acetic acid challenge relative to vehicle-treated control; type: functional; in short: as §1
[8] = test system: Mus musculus; test: Analgesic activity in Swiss albino mouse inflammatory pain model assessed as inhibition of acetic acid-induced writhing at 5 mg/kg, po administered 30 mins prior to acetic acid challenge relative to vehicle-treated control; type: functional; in short: as §1
[9] = biological target: T3, Prostaglandin G/H synthase 2 (Mus musculus) (UniProt Q05769); test: Ratio of celecoxib IC50 to compound IC50 for COX2 in mouse J774 cells; type: cell-based
T3 sequence (whole entry): T1 sequence (Q05769 whole entry)
In short: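 The COX-2 IC50 was measured in J774 cells stimulated 24 h with E. coli LPS (10 µg/mL) with or without compound (0.01–10 µM). Supernatant PGE2 by RIA; triplicate wells, mean of three experiments; IC50 from a sigmoidal variable-slope fit. Celecoxib served as the reference for the index.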

[10] = species on record: Homo sapiens; test: Selectivity ratio of IC50 for platelet COX1 in human whole blood to IC50 for monocyte COX2 in human whole blood; type: tissue-based
[11] = biological target: Prostaglandin G/H synthase 1 (Homo sapiens, UniProt P23219); type: tissue-based, Blood
[12] = biological target: T4, Prostaglandin G/H synthase 2 (Homo sapiens, UniProt P35354); set-up: species or system Blood
T4 sequence (P35354 whole entry): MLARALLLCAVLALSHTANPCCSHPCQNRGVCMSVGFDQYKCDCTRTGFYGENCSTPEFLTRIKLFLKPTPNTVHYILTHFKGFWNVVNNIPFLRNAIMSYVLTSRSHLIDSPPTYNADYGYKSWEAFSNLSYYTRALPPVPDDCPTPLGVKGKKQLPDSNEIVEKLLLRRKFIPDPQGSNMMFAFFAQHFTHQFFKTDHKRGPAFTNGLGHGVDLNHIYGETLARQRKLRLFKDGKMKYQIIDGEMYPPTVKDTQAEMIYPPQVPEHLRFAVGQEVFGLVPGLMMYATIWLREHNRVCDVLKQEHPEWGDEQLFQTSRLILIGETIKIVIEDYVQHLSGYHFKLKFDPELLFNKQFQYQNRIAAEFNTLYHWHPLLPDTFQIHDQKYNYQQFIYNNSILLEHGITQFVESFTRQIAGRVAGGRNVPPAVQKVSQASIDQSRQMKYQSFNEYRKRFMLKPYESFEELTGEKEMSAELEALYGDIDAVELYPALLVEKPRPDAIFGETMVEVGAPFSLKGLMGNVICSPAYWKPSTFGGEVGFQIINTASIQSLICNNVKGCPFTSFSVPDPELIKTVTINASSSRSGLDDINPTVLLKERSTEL

Sequence of Prostaglandin G/H synthase 1 (Homo sapiens, UniProt P23219) (P23219 whole entry): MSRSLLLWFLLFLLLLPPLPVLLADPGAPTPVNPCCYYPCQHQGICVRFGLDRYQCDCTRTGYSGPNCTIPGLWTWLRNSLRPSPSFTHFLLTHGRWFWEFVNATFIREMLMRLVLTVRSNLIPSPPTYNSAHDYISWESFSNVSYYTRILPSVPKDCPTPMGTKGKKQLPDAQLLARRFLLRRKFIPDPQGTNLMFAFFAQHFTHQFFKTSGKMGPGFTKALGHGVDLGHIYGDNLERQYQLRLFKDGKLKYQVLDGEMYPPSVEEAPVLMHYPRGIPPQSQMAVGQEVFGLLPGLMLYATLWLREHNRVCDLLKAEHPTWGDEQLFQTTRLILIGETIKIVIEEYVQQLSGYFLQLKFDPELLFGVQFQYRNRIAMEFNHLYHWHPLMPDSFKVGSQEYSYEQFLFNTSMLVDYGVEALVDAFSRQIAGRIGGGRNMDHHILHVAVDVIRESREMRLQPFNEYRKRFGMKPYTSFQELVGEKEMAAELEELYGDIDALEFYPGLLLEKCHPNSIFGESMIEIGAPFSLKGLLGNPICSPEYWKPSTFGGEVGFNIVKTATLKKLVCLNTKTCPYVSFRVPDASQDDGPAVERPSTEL

Structure (SMILES)	inhibition in vivo at 40 mg/kg [1] [%]	IC50 [2] [µM]	Ratio IC50 [3]	inhibition in vivo at 20 mg/kg [4] [%]	inhibition in vivo at 10 mg/kg [5] [%]	IC50 [6] [µM]	inhibition in vivo at 1 mg/kg [7] [%]	inhibition in vivo at 5 mg/kg [8] [%]	Ratio IC50 [9]	Ratio IC50 [10]	IC50 [11] [µM]	IC50 [12] [µM]
Cc1c(/C=N\O)cc(-c2ccc(S(C)(=O)=O)cc2)n1-c1cccc(F)c1	45	0.44	> 22.7	42	32	> 10	–	–	–	–	–	–
Cc1ccc(-c2cc(C(F)(F)F)nn2-c2ccc(S(N)(=O)=O)cc2)cc1 [CELECOXIB]	69	–	–	58	57	–	42	50	–	–	–	–
Cc1c(C=O)cc(-c2ccc(S(C)(=O)=O)cc2)n1-c1ccc(F)cc1	31	–	–	30	–	> 10	–	5	–	–	–	–
Cc1c(C=O)cc(-c2ccc(S(C)(=O)=O)cc2)n1-c1cccc(F)c1	–	0.0095	> 1050	44	39	> 10	–	–	8	–	–	–
Cc1c(/C=N\O)cc(-c2ccc(S(C)(=O)=O)cc2)n1-c1ccc(F)cc1	47	0.36	> 27.8	41	36	> 10	–	2	–	–	–	–
Cc1c(C#N)cc(-c2ccc(S(C)(=O)=O)cc2)n1-c1cccc(F)c1	38	0.013	> 769	33	28	> 10	–	21	–	38.8	50.5	1.3
Cc1c(C=O)cc(-c2ccc(S(C)(=O)=O)cc2)n1-c1ccccc1	30	0.034	> 294	32	23	> 10	–	–	–	–	–	–
Cc1c(/C=N\O)cc(-c2ccc(S(C)(=O)=O)cc2)n1-c1ccccc1	57	0.19	> 52.6	53	27	> 10	–	13	–	–	–	–
Cc1c(C=O)cc(-c2ccc(S(C)(=O)=O)cc2)n1-c1ccc(F)c(F)c1	60	0.07	> 143	52	53	> 10	36	50	–	4.8	71.4	14.8
Cc1c(C#N)cc(-c2ccc(S(C)(=O)=O)cc2)n1-c1ccccc1	59	0.36	> 27.8	42	28	> 10	–	–	–	–	–	–
Cc1c(/C=N\O)cc(-c2ccc(S(C)(=O)=O)cc2)n1-c1ccc(F)c(F)c1	–	0.16	> 62.5	27	19	> 10	–	10	–	9.3	161	17.3
Cc1c(C#N)cc(-c2ccc(S(C)(=O)=O)cc2)n1-c1ccc(F)c(F)c1	57	0.0022	> 454	38	19	> 10	–	8	36	–	–	–
Cc1c(C#N)cc(-c2ccc(S(C)(=O)=O)cc2)n1-c1ccc(F)cc1	45	–	–	33	36	> 10	–	5	–	–	–	–

From ChEMBL document CHEMBL2390933, “A class of pyrrole derivatives endowed with analgesic/anti-inflammatory activity” (Bioorg Med Chem, 2013)
